Reference: ChEMBL document CHEMBL2034924, “Optimization of a Potent, Orally Active S1P1 Agonist Containing a Quinolinone Core” (ACS Med Chem Lett, 2012)
In brackets after ≈: the same amount, converted by molar mass.

Columns and labels:
[1] = target: T1, Sphingosine 1-phosphate receptor 1 (Homo sapiens, UniProt P21453); test: Agonist activity at human S1P1 receptor expressed in human U2OS cells co-expressing eGFP assessed as receptor internalization after 1 hr; assay type: functional, cell-based
How it was run: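 U2OS cells expressing an hS1P1-GFP fusion protein; the read-out was receptor internalization. EC50 is the molar concentration giving a half-maximal response.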

[2] = target: T1, Sphingosine 1-phosphate receptor 1; test: Agonist activity at human S1P1 receptor expressed in human U2OS cells co-expressing eGFP assessed as receptor internalization after 1 hr relative to 1-(4-(6-benzylbenzofuran-2-yl)-3-fluorobenzyl)azetidine-3-carboxylic acid; assay type: functional, cell-based
[3] = target: T2, Sphingosine 1-phosphate receptor 3 (Homo sapiens, UniProt Q99500); test: Agonist activity at human S1P3 receptor expressed in CHO cells coexpressing Gq/i5 G-protein assessed as Ca2+ mobilization after 60 to 90 mins by FLIPR assay; assay type: functional, cell-based
How it was run: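 Ca2+ mobilization in CHO-K1 cells transfected with hS1P3/Gq/i5. EC50 is the molar concentration giving a half-maximal response.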

[4] = Solubility of the compound in simulated intestinal fluid at pH 6.8 after 2 to 3 days by HPLC analysis; assay type: physicochemical
[5] = Apparent permeability of the compound across pig LLC-PK1 cells; assay type: ADME, cell-based, Sus scrofa
How it was run: (§1)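 Parental porcine proximal tubule LLC-PK1 cell line. Apparent permeability was measured, and the efflux ratio was derived from it.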

[6] = Efflux ratio of permeability in pig LLC-PK1 cells; assay type: ADME, cell-based, Sus scrofa; how it was run: as §1
[7] = Plasma protein binding in rat; assay type: ADME, cell-free; details: read-out: PPB (converted)
[8] = Intrinsic clearance in rat liver microsomes at 1 uM after 30 mins; assay type: ADME, Microsome; details: read-out: CLH
Rattus norvegicus [9] = test: Lymphopenic activity in Lewis rat assessed as reduction in peripheral blood lymphocyte counts at 1 mg/kg, po measured 24 hrs post dosing relative to control; assay type: functional; parameters: scale not given: the % may be the effect or the level left
How it was run: (§2)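 Female Lewis rats (N = 5/group) received a single oral dose of 1 mg/kg in 20% captisol, 1% HPMC, 1% pluronic F68, pH 2.1 with MSA. Peripheral lymphocyte count is given as percent-of-control reduction versus vehicle at 24 h. Total plasma drug concentration was measured at 24 h. Statistics used ANOVA/Dunnett versus vehicle.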

Rattus norvegicus [10] = test: Lymphopenic activity in Lewis rat assessed as reduction in peripheral blood lymphocyte counts at 3 mg/kg, po measured 24 hrs post dosing relative to control; assay type: functional; parameters: scale not given: the % may be the effect or the level left
How it was run: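 Female Lewis rats (N = 3/group) received a single oral dose in 20% captisol/1% HPMC/1% pluronic F68, pH 2, with MSA. Blood lymphocyte counts and plasma concentration were measured at 24 h, reported as mean ± SE. Comparison was versus vehicle by ANOVA/Dunnett, P < 0.05.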

[11] = (§3) Plasma concentration in Lewis rat at 1 mg/kg, po measured 24 hrs post dosing; assay type: ADME, organism-based; parameters: dose 1 mg/kg, route oral; details: Lewis, plasma; how it was run: as §2
[12] = Clearance in C57BL/6 mouse at 1 mg/kg, iv and 3 mg/kg, po; assay type: ADME, organism-based; details: in vivo
How it was run: (§4)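 Female C57BL/6 mice. IV dosing used 40% hydroxypropyl β-cyclodextrin/60% water. Oral dosing used 1% HPMC/1% pluronic F68/20% HPBCD/78% water with MSA, pH 2.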

[13] = Volume of distribution at steady state in C57BL/6 mouse at 1 mg/kg, iv; assay type: ADME, organism-based; parameters: dose 1 mg/kg, route intravenous; details: in vivo, read-out: Vdss; how it was run: as §4
[14] = Mean residence time in C57BL/6 mouse at 1 mg/kg, iv; assay type: ADME, organism-based; parameters: dose 1 mg/kg, route intravenous; details: in vivo; how it was run: as §4
[15] = AUC (0 to infinity) in C57BL/6 mouse at 3 mg/kg, po; assay type: ADME, organism-based; parameters: time infinity, dose 3 mg/kg, route oral; details: plasma; how it was run: as §4
[16] = Oral bioavailability in C57BL/6 mouse at 3 mg/kg; assay type: ADME, organism-based; details: in vivo; how it was run: as §4
[17] = Clearance in Sprague-Dawley rat at 1 mg/kg, iv and 2 mg/kg, po; assay type: ADME, organism-based; details: in vivo
How it was run: (§5)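 Male Sprague-Dawley rats. IV doses were given in DMSO. Oral doses were given in 20% Captisol/1% Tween 80, pH 2, with MSA. Plasma was collected up to 48 h after dosing.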

[18] = Volume of distribution at steady state in Sprague-Dawley rat at 1 mg/kg, iv; assay type: ADME, organism-based; parameters: dose 1 mg/kg, route intravenous; details: in vivo, read-out: Vdss; how it was run: as §5
[19] = Mean residence time in Sprague-Dawley rat at 1 mg/kg, iv; assay type: ADME, organism-based; parameters: dose 1 mg/kg, route intravenous; details: in vivo; how it was run: as §5
[20] = AUC (0 to infinity) in Sprague-Dawley rat at 2 mg/kg, po; assay type: ADME, organism-based; parameters: time infinity, dose 2 mg/kg, route oral; details: plasma; how it was run: as §5
[21] = Oral bioavailability in Sprague-Dawley rat at 2 mg/kg; assay type: ADME, organism-based; details: in vivo; how it was run: as §5
[22] = AUC (0 to infinity) in Sprague-Dawley rat at 100 mg/kg, po; assay type: ADME, organism-based; parameters: time infinity, dose 100 mg/kg, route oral; details: plasma; how it was run: as §5
[23] = Oral bioavailability in Sprague-Dawley rat at 100 mg/kg; assay type: ADME, organism-based; details: in vivo; how it was run: as §5
[24] = Clearance in nonhuman primates at 4 mg/kg, iv and 10 mg/kg, po; assay type: ADME, organism-based; details: in vivo
How it was run: (§6)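 Pharmacokinetics in male nonhuman primates. IV vehicle was 40% hydroxypropyl β-cyclodextrin/60% water with MSA, pH 3. Oral vehicle was 1% HPMC/1% pluronic F68/20% HPBCD/78% water with MSA, pH 2.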

[25] = Volume of distribution at steady state in nonhuman primates at 4 mg/kg, iv; assay type: ADME, organism-based; parameters: dose 4 mg/kg, route intravenous; details: in vivo, read-out: Vdss; how it was run: as §6
[26] = Mean residence time in nonhuman primates at 4 mg/kg, iv; assay type: ADME, organism-based; parameters: dose 4 mg/kg, route intravenous; details: in vivo; how it was run: as §6
[27] = AUC (0 to infinity) in nonhuman primates at 10 mg/kg, po; assay type: ADME, organism-based; parameters: dose 10 mg/kg, route oral, time infinity; details: plasma; how it was run: as §6
[28] = Oral bioavailability in nonhuman primates at 10 mg/kg; assay type: ADME, organism-based; details: in vivo; how it was run: as §6
[29] = Half life in Sprague-Dawley rat at 100 mg/kg, po; assay type: ADME, organism-based; parameters: dose 100 mg/kg, route oral; details: in vivo; how it was run: as §5
[30] = Half life in Sprague-Dawley rat at 1 to 2 mg/kg, iv and po; assay type: ADME, organism-based; parameters: dose 1-2 mg/kg, route oral; details: in vivo; how it was run: as §5
[31] = target: T2, Sphingosine 1-phosphate receptor 3; test: Agonist activity at human S1P3 receptor expressed in CHO cells coexpressing Gq/i5 G-protein assessed as Ca2+ mobilization at 25 uM after 60 to 90 mins by FLIPR assay; assay type: functional, cell-based
[32] = target: T2, Sphingosine 1-phosphate receptor 3; test: Agonist activity at human S1P3 receptor expressed in CHO cells coexpressing Gq/i5 G-protein assessed as Ca2+ mobilization after 60 to 90 mins by FLIPR assay relative to 0.2 uM S1P
Plasma = test: as §3; assay type: ADME, organism-based; parameters: dose 1 mg/kg, route oral; details: in vivo, 24 h, BLD = below limit of detection; how it was run: as §2
[33] = AUC (0 to 24 hrs) in rat at 3 mg/kg, po; assay type: ADME, organism-based; parameters: time < 24 hr, dose 3 mg/kg, route oral; details: plasma
Rattus norvegicus [34] = test: AUC (0 to 24 hrs) in rat at 100 mg/kg, po; assay type: ADME, organism-based, Plasma; parameters: time < 24 hr, dose 100 mg/kg, route oral; details: in vivo

T2 sequence (Q99500 whole entry): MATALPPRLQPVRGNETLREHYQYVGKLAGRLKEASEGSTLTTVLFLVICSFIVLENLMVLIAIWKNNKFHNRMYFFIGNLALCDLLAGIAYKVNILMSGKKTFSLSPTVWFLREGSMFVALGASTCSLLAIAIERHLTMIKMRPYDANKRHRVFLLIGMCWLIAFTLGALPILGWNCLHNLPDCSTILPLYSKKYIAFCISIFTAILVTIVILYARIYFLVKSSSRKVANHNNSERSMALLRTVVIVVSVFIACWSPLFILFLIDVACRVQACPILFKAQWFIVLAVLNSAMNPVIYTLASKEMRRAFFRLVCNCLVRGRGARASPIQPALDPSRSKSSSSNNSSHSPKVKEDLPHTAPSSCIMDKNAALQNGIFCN
T1 sequence (P21453 whole entry, the tested form may be a part): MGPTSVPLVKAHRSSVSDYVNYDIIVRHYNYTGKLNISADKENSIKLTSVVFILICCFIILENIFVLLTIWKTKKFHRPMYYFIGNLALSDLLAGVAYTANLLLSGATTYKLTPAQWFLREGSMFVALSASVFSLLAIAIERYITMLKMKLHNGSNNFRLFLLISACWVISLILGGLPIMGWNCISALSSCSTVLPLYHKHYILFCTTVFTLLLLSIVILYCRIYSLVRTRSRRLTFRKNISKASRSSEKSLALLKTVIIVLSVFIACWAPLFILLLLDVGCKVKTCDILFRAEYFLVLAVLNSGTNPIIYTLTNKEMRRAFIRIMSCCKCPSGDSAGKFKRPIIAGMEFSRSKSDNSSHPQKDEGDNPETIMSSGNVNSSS

Structure (SMILES): Cn1cc(C(=O)Nc2ccc(-c3ccccc3)c(C(F)(F)F)c2)c(=O)c2cnc(CO)cc21
- EC50 [1]: 18 nM
- Efficacy [2]: 106%
- EC50 [3]: > 25000 nM
- solubility [4]: > 200 µg/mL
- Papp [5]: 2.5 ×10⁻⁶ cm/s
- efflux ratio [6]: 1
- fraction unbound [7]: 0.083
- microsomal CLint at 1 µM [8]: < 14 µL/min/mg
- Activity (Rattus norvegicus [9]): -60%
- Activity (Rattus norvegicus [10]): 88%
- concentration at 24 h [11]: 84 ng/mL
- clearance [12]: 5.17 mL/min/kg
- Vd [13]: 6 L/kg
- MRT [14]: 20 h
- AUC(0-inf) [15]: 16 µM·h
- bioavailability [16]: 75%
- clearance [17]: 5.17 mL/min/kg
- Vd [18]: 5.8 L/kg
- MRT [19]: 19 h
- AUC(0-inf) [20]: 19 µM·h
- bioavailability [21]: 132%
- AUC(0-inf) [22]: 1630 µM·h
- bioavailability [23]: > 93%
- clearance [24]: 1.83 mL/min/kg
- Vd [25]: 4.3 L/kg
- MRT [26]: 40 h
- AUC(0-inf) [27]: 141 µM·h
- bioavailability [28]: 67%
- half-life [29]: 57 h
- half-life [30]: 13 h
- Activity [31]: < 10%

Structure (SMILES): Cn1cc(C(=O)Nc2ccc(-c3ccccc3)c(C(F)(F)F)c2)c(=O)c2cnc(CCC(=O)O)cc21
- EC50 [1]: 38 nM
- Efficacy [2]: 88%
- EC50 [3]: 1300 nM
- Efficacy [32]: 49%

Structure (SMILES): Cn1cc(C(=O)Nc2ccc(-c3ccccc3)c(C(F)(F)F)c2)c(=O)c2ccc(C(=O)O)cc21
- EC50 [1]: 21 nM
- Efficacy [2]: 98%
- EC50 [3]: > 25000 nM
- solubility [4]: 48 µg/mL (≈ 103 µM)
- Papp [5]: 3 ×10⁻⁶ cm/s
- efflux ratio [6]: 6.7
- fraction unbound [7]: 0.02
- microsomal CLint at 1 µM [8]: < 14 µL/min/mg
- Activity (Rattus norvegicus [9]): 4%
- Cp (Plasma): BLD
- Activity [31]: < 10%

Structure (SMILES): Cn1cc(C(=O)Nc2ccc(-c3ccccc3)c(C(F)(F)F)c2)c(=O)c2cc(CO)ccc21
- EC50 [1]: 700 nM
- Efficacy [2]: 46%
- EC50 [3]: > 25000 nM
- Activity [31]: < 10%

Structure (SMILES): Cn1cc(C(=O)Nc2ccc(-c3ccccc3)c(C(F)(F)F)c2)c(=O)c2cccc(CO)c21
- EC50 [1]: 39 nM
- Efficacy [2]: 104%
- EC50 [3]: > 25000 nM
- Activity [31]: < 10%

Structure (SMILES): Cn1cc(C(=O)Nc2ccc(-c3ccccc3)c(C(F)(F)F)c2)c(=O)c2cccc(CCO)c21
- EC50 [1]: 390 nM
- Efficacy [2]: 106%
- EC50 [3]: > 25000 nM
- Activity [31]: < 10%

Structure (SMILES): Cn1cc(C(=O)Nc2ccc(-c3ccccc3)c(C(F)(F)F)c2)c(=O)c2ccc(CCC(=O)O)cc21
- EC50 [1]: 4 nM
- Efficacy [2]: 85%
- EC50 [3]: 940 nM
- solubility [4]: 200 µg/mL (≈ 404 µM)
- Papp [5]: 1.6 ×10⁻⁶ cm/s
- efflux ratio [6]: 1
- fraction unbound [7]: 0.022
- microsomal CLint at 1 µM [8]: < 14 µL/min/mg
- Activity (Rattus norvegicus [9]): -25%
- concentration at 24 h [11]: 4 ng/mL
- Efficacy [32]: 82%

Structure (SMILES): Cn1cc(C(=O)Nc2ccc(-c3ccccc3)c(C(F)(F)F)c2)c(=O)c2ccccc21
- Efficacy [2]: 105%

Structure (SMILES): COc1ccncc1C(=O)NC(=O)Nc1ccc(-c2ccccc2)c(C(F)(F)F)c1
- AUC(0-t) at 24 h [33]: 12 µM·h
- AUC (Rattus norvegicus [34]): 73 µM·h
